Laboratory results taken from ChEMBL document CHEMBL4819003, “Optimization of novel oxidative DIMs as Nur77 modulators of the Nur77-Bcl-2 apoptotic pathway” (Eur J Med Chem, 2021).
Active and inactive are the calls of the source. No cut-off for these calls is given here.

Assays:
MDA-MB-231 = test: Induction of apoptosis in human MDA-MB-231 cells assessed as PARP cleavage at 0.5 uM measured after 6 hrs by western blot assay; format: functional, cell-based
In short: (§1)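 Cells exposed to 0.5 µM for 6 h. Lysates resolved by SDS-PAGE and blotted to PVDF, blocked in 5% milk/TBST, probed with primary antibodies at 1:1000, ECL detection. Apoptosis scored as the densitometric ratio of cleaved PARP band to intact PARP band; mean ± SD, n = 3.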

HCT-116 = test: Induction of apoptosis in human HCT-116 cells assessed as PARP cleavage at 0.5 uM measured after 6 hrs by western blot assay; format: functional, cell-based; in short: as §1

Fc1ccccc1[C+](c1c[nH]c2ccccc12)c1c[nH]c2ccccc12
Activity (MDA-MB-231): inactive
Activity (HCT-116): inactive

Clc1ccc([C+](c2c[nH]c3ccccc23)c2c[nH]c3ccccc23)cc1
Activity (MDA-MB-231): inactive
Activity (HCT-116): Active

FC(F)(F)c1ccc([C+](c2c[nH]c3ccccc23)c2c[nH]c3ccccc23)c(C(F)(F)F)c1
Activity (MDA-MB-231): inactive
Activity (HCT-116): inactive

Oc1ccc([C+](c2c[nH]c3ccccc23)c2c[nH]c3ccccc23)cc1
Activity (MDA-MB-231): Active
Activity (HCT-116): inactive

Cn1cc([C+](c2ccc(C(F)(F)F)cc2)c2cn(C)c3ccccc23)c2ccccc21
Activity (MDA-MB-231): Active
Activity (HCT-116): inactive

Fc1cccc([C+](c2c[nH]c3ccccc23)c2c[nH]c3ccccc23)c1
Activity (MDA-MB-231): Active
Activity (HCT-116): Active

CCCCn1cc([C+](c2ccc(C(F)(F)F)cc2)c2c[nH]c3ccccc23)c2ccccc21
Activity (MDA-MB-231): Active
Activity (HCT-116): Active

c1ccc2c([C+](c3c[nH]c4ccccc34)c3csc4ccccc34)c[nH]c2c1
Activity (MDA-MB-231): inactive
Activity (HCT-116): Active

O=[N+]([O-])c1ccc([C+](c2c[nH]c3ccccc23)c2c[nH]c3ccccc23)cc1
Activity (MDA-MB-231): inactive
Activity (HCT-116): Active

O=C(O)c1ccc([C+](c2c[nH]c3ccccc23)c2c[nH]c3ccccc23)cc1
Activity (MDA-MB-231): inactive
Activity (HCT-116): Active

c1cncc([C+](c2c[nH]c3ccccc23)c2c[nH]c3ccccc23)c1
Activity (MDA-MB-231): inactive
Activity (HCT-116): Active

c1ccc(-c2ccc([C+](c3c[nH]c4ccccc34)c3c[nH]c4ccccc34)cc2)cc1
Activity (MDA-MB-231): Active
Activity (HCT-116): Active

Oc1ccccc1[C+](c1c[nH]c2ccccc12)c1c[nH]c2ccccc12
Activity (MDA-MB-231): inactive
Activity (HCT-116): inactive

c1csc([C+](c2c[nH]c3ccccc23)c2c[nH]c3ccccc23)c1
Activity (MDA-MB-231): inactive
Activity (HCT-116): Active

Fc1ccc([C+](c2c[nH]c3ccccc23)c2c[nH]c3ccccc23)cc1
Activity (MDA-MB-231): Active
Activity (HCT-116): Active

COc1ccc([C+](c2c[nH]c3ccccc23)c2c[nH]c3ccccc23)cc1
Activity (MDA-MB-231): inactive
Activity (HCT-116): inactive

c1ccc2c([C+](c3c[nH]c4ccccc34)c3c[nH]c4ccccc34)c[nH]c2c1
Activity (MDA-MB-231): inactive
Activity (HCT-116): Active

CCc1ccc([C+](c2c[nH]c3ccccc23)c2c[nH]c3ccccc23)cc1
Activity (MDA-MB-231): inactive
Activity (HCT-116): inactive

Clc1ccccc1[C+](c1c[nH]c2ccccc12)c1c[nH]c2ccccc12
Activity (MDA-MB-231): inactive
Activity (HCT-116): inactive

Oc1cccc([C+](c2c[nH]c3ccccc23)c2c[nH]c3ccccc23)c1
Activity (MDA-MB-231): inactive
Activity (HCT-116): Active

Cc1cccc([C+](c2c[nH]c3ccccc23)c2c[nH]c3ccccc23)c1
Activity (MDA-MB-231): inactive
Activity (HCT-116): Active

c1coc([C+](c2c[nH]c3ccccc23)c2c[nH]c3ccccc23)c1
Activity (MDA-MB-231): inactive
Activity (HCT-116): Active

Cc1ccc([C+](c2c[nH]c3ccccc23)c2c[nH]c3ccccc23)cc1
Activity (MDA-MB-231): inactive
Activity (HCT-116): inactive

FC(F)(F)c1ccccc1[C+](c1c[nH]c2ccccc12)c1c[nH]c2ccccc12
Activity (MDA-MB-231): inactive
Activity (HCT-116): inactive

COc1cccc([C+](c2c[nH]c3ccccc23)c2c[nH]c3ccccc23)c1
Activity (MDA-MB-231): inactive
Activity (HCT-116): Active

COC(=O)c1ccc([C+](c2c[nH]c3ccccc23)c2c[nH]c3ccccc23)cc1
Activity (MDA-MB-231): Active
Activity (HCT-116): Active

CCCCCn1cc([C+](c2ccc(C(F)(F)F)cc2)c2c[nH]c3ccccc23)c2ccccc21
Activity (MDA-MB-231): inactive
Activity (HCT-116): inactive

Clc1cccc([C+](c2c[nH]c3ccccc23)c2c[nH]c3ccccc23)c1
Activity (MDA-MB-231): inactive
Activity (HCT-116): Active
